ChEMBL document CHEMBL2380254, “Optimization of tocotrienols as antiproliferative and antimigratory leads” (Eur J Med Chem, 2013)

Experiments:
MDA-MB-231 [1] = experiment: Growth inhibition of human MDA-MB-231 cells after 48 hrs by sulforhodamine B assay; format: functional; conditions: MDA-MB-231, 48 h
In short: (§1)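 NCI-60 panel cells grown in RPMI 1640 with 5% FBS and 2 mM L-glutamine, seeded at 5000–40,000 cells/well and preincubated 24 h. Five 10-fold dilutions (0.001–100 µM) from DMSO stocks were added for 48 h at 37 °C. Adherent cells were fixed with cold TCA (10% final) for 60 min at 4 °C, stained with 0.4% SRB, and read at 515 nm. GI50 was set where 100×(T−T0)/(C−T0)=50.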

MDA-MB-231 [2] = experiment: Antiproliferative activity against human MDA-MB-231 cells by MTT assay; format: functional, cell-based
In short: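 Cells plated at 8 × 10^3/well (MDA-MB-231) or 10^4/well (MCF7) in 96-well plates. Compounds fed in media with 5% FBS (MDA-MB-231) or 1% FBS (MCF7). MTT read-out of viable cells.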

SK-OV-3 = experiment: Growth inhibition of human SKOV3 cells after 48 hrs by sulforhodamine B assay; format: functional; conditions: SK-OV-3, 48 h
In short: (§2)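 NCI-60 five-dose screen. Cells were grown in RPMI 1640 with 5% FBS and 2 mM L-glutamine, plated at 5000–40,000 cells/well and incubated 24 h before dosing, with T0 plates TCA-fixed. DMSO stocks were diluted to doses of […] and exposed 48 h at 37 °C, 5% CO2. Cells were fixed with cold TCA (final 10%, 60 min, 4 °C), stained with 0.4% SRB in 1% acetic acid for 10 min, solubilized in 10 mM trizma base and read at 515 nm. GI50 is where 100×(T−T0)/(C−T0)=50.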

[3] = Growth inhibition of human EKVX cells assessed as cell growth at 10 uM after 48 hrs by sulforhodamine B assay; format: functional; conditions: read-out: Activity
In short: (§3)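 NCI-60 single-dose screen at 10 µM: cells in RPMI 1640 with 5% FBS, preincubated 24 h, then exposed 48 h at 37 °C. TCA fixation (16% final for suspension cells), SRB staining, absorbance 515 nm. Percent growth relative to time-zero and untreated control plates; negative values indicate cell kill.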

K562 = experiment: Growth inhibition of human K562 cells assessed as cell growth at 10 uM after 48 hrs by sulforhodamine B assay; format: functional; conditions: K562, 48 h, read-out: Activity; in short: as §3
SN12C = experiment: Growth inhibition of human SN12C cells assessed as cell growth at 10 uM after 48 hrs by sulforhodamine B assay; format: functional; conditions: read-out: Activity
In short: (§4)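 Single-dose NCI-60 test at 10 µM. Cells were grown in RPMI 1640 with 5% FBS and 2 mM L-glutamine, preincubated 24 h, with T0 plates TCA-fixed. Exposure was 48 h at 37 °C, 5% CO2. Cells were fixed with cold TCA (final 10%, 4 °C, 60 min), stained with SRB and read at 515 nm. Percent growth was taken relative to T0 and untreated control; negative values denote cell kill.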

M14 = experiment: Growth inhibition of human M14 cells after 48 hrs by sulforhodamine B assay; format: functional; conditions: M14, 48 h
In short: (§5)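 NCI-60 screen: cells in RPMI 1640 with 5% FBS and 2 mM glutamine, 5000–40,000 cells/well, preincubated 24 h. Five concentrations (10-fold dilutions; 100 to 0.001 µM) applied for 48 h at 37 °C. TCA fixation, SRB stain, absorbance at 515 nm. Time-zero plates included; GI50 where 100×(T−T0)/(C−T0)=50.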

MDA-MB-231 [4] = experiment: Growth inhibition of human MDA-MB-231 cells assessed as cell growth at 10 uM after 48 hrs by sulforhodamine B assay; format: functional; conditions: MDA-MB-231, 48 h, read-out: Activity
In short: (§6)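 Single-dose NCI-60 screen: adherent cells in RPMI 1640 with 5% FBS were exposed to 10 µM for 48 h at 37 °C after a 24 h preincubation. They were fixed in situ with cold TCA (10% final), stained with 0.4% SRB in 1% acetic acid, solubilized in 10 mM Tris base, and read at 515 nm. Percent growth was taken relative to time-zero and control plates.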

[5] = Growth inhibition of human HCC2998 cells after 48 hrs by sulforhodamine B assay; format: functional; conditions: HCC 2998, 48 h; in short: as §5
COLO 205 = experiment: Growth inhibition of human COLO205 cells assessed as cell growth at 10 uM after 48 hrs by sulforhodamine B assay; format: functional; conditions: COLO 205, 48 h, read-out: Activity; in short: as §3
HCT-15 = experiment: Growth inhibition of human HCT15 cells after 48 hrs by sulforhodamine B assay; format: functional; conditions: HCT-15, 48 h; in short: as §5
MCF7 = experiment: Growth inhibition of human MCF7 cells assessed as cell growth at 10 uM after 48 hrs by sulforhodamine B assay; format: functional; conditions: MCF7, 48 h, read-out: Activity; in short: as §6
HT-29 = experiment: Growth inhibition of human HT-29 cells assessed as cell growth at 10 uM after 48 hrs by sulforhodamine B assay; format: functional; conditions: HT-29, 48 h, read-out: Activity; in short: as §3
HOP-62 = experiment: Growth inhibition of human HOP62 cells assessed as cell growth at 10 uM after 48 hrs by sulforhodamine B assay; format: functional; conditions: HOP-62, 48 h, read-out: Activity; in short: as §3
T47D = experiment: Growth inhibition of human T47D cells assessed as cell growth at 10 uM after 48 hrs by sulforhodamine B assay; format: functional; conditions: read-out: Activity; in short: as §4
UACC-62 = experiment: Growth inhibition of human UACC62 cells after 48 hrs by sulforhodamine B assay; format: functional; conditions: UACC-62, 48 h; in short: as §2
TK-10 = experiment: Growth inhibition of human TK10 cells assessed as cell growth at 10 uM after 48 hrs by sulforhodamine B assay; format: functional; conditions: TK-10, 48 h, read-out: Activity; in short: as §4
OVCAR-3 = experiment: Growth inhibition of human OVCAR3 cells after 48 hrs by sulforhodamine B assay; format: functional; conditions: OVCAR-3, 48 h; in short: as §1
SF-295 = experiment: Growth inhibition of human SF295 cells assessed as cell growth at 10 uM after 48 hrs by sulforhodamine B assay; format: functional; conditions: SF-295, 48 h, read-out: Activity; in short: as §6
CCRF-CEM = experiment: Growth inhibition of human CCRF-CEM cells after 48 hrs by sulforhodamine B assay; format: functional; in short: as §5
[6] = Antiproliferative activity against mouse +SA cells by MTT assay; format: functional, cell-based; conditions: +SA cell
In short: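 Mouse +SA mammary epithelial cells in serum-free DMEM/F12 with BSA, transferrin, insulin and EGF. Compounds from DMSO stock conjugated to BSA (overnight, 37 °C); 0–40 µM, final DMSO <0.1%. MTT 0.42 mg/mL for 4 h at 37 °C, isopropanol solubilization, OD 570 nm. Cell number from a standard curve; IC50 by non-linear regression.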

NCI-H23 = experiment: Growth inhibition of human NCI-H23 cells after 48 hrs by sulforhodamine B assay; format: functional; conditions: NCI-H23, 48 h; in short: as §1
SK-MEL-5 = experiment: Growth inhibition of human SK-MEL-5 cells assessed as cell growth at 10 uM after 48 hrs by sulforhodamine B assay; format: functional; conditions: SK-MEL-5, 48 h, read-out: Activity; in short: as §6

SMILES | GI50 (MDA-MB-231 [1]) [µM] | GI50 (SK-OV-3) [µM] | growth at 10 µM [3] [%] | growth at 10 µM (K562) [%] | growth at 10 µM (SN12C) [%] | GI50 (M14) [µM] | growth at 10 µM (MDA-MB-231 [4]) [%] | GI50 [5] [µM] | growth at 10 µM (COLO 205) [%] | GI50 (HCT-15) [µM] | growth at 10 µM (MCF7) [%] | growth at 10 µM (HT-29) [%] | growth at 10 µM (HOP-62) [%] | growth at 10 µM (T47D) [%] | GI50 (UACC-62) [µM] | growth at 10 µM (TK-10) [%] | GI50 (OVCAR-3) [µM] | growth at 10 µM (SF-295) [%] | GI50 (CCRF-CEM) [µM] | IC50 [6] [µM] | further results
CC(C)=CCC/C(C)=C/CC/C(C)=C/CC[C@]1(C)CCc2c3c(cc(C)c2O1)OCN(CCc1ccc(O)cc1)C3 | 4.65 | 6.2 | 90.7 | 3.51 | 65.6 | 6.66 | 46.9 | 1.71 | -69.9 | 5.87 | -86.3 | 18.6 | -31.3 | 6.16 | 6.01 | 100 | 3.56 | 102 | 1.75 | 0.91 | IC50 (MDA-MB-231 [2]): > 5 µM; GI50 (NCI-H23): 6.82 µM; growth at 10 µM (SK-MEL-5): 73.8%
COc1ccc(CCN2COc3cc(C)c4c(c3C2)CC[C@@](C)(CC/C=C(\C)CC/C=C(\C)CCC=C(C)C)O4)cc1OC | 1.94 | 1.9 | 85.5 | 3.17 | 37 | 1.79 | 13.2 | 1.48 | -72.5 | 1.93 | -65.7 | 0.54 | -34.3 | 31.2 | 1.64 | 97.7 | 2 | 99.2 | 3.32 | 0.87 | GI50 (NCI-H23): 1.85 µM; growth at 10 µM (SK-MEL-5): 90%
CC(C)=CCC/C(C)=C/CC/C(C)=C/CC[C@]1(C)CCc2c3c(c(C)c(C)c2O1)OCN(CCCCCO)C3 | 5.87 | 6.85 | 90.6 | -55.4 | 78.5 | 6.63 | 55 | 2.53 | 68.7 | 6.24 | 24.3 | 55.1 | 114 | 94.4 | 5.87 | 97.5 | 6.71 | 92.7 | 7.83 | 1.7 | IC50 (MDA-MB-231 [2]): > 50 µM; GI50 (NCI-H23): 6.67 µM; growth at 10 µM (SK-MEL-5): 108%
CC(C)=CCC/C(C)=C/CC/C(C)=C/CC[C@]1(C)CCc2c3c(cc(C)c2O1)OCN(C1CCN(Cc2ccccc2)CC1)C3 | 1.63 | 1.93 | 78 | -29.3 | 1.77 | 1.89 | 18.2 | 0.626 | -36.5 | 4.03 | -36 | 22.7 | 111 | 89.3 | 1.48 | 82.5 | 1.39 | 93.2 | 0.308 | 0.8 | GI50 (NCI-H23): 1.51 µM; growth at 10 µM (SK-MEL-5): 110%
CC(C)=CCC/C(C)=C/CC/C(C)=C/CC[C@]1(C)CCc2c3c(cc(C)c2O1)OCN(CCCCCO)C3 | 5.87 | 6.85 | 90.5 | -35 | 67.4 | 6.63 | 46.1 | 2.53 | 3.96 | 6.24 | -63.6 | -34.9 | 20.6 | 59.5 | 5.87 | 76.3 | 6.71 | 103 | 7.83 | 0.7 | IC50 (MDA-MB-231 [2]): 9 µM; GI50 (NCI-H23): 6.67 µM; growth at 10 µM (SK-MEL-5): 83.9%
